Screening results as filed in PubChem BioAssay.
Shown are actives, neighbours in structure and some others; about 1.8% of the full set was active somewhere.
TDP2 inh: TDP2 (human) inhibition, absorbance primary screen | inhibition, % at 12.8 µM | recombinant TDP2, T5PNP hydrolysis, p-nitrophenol absorbance 415 nm | O95551 | AID 720702 | hit rate 0.34% among 370,000;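 active means inhibition above the mean of all tested compounds plus 3 SD, set per campaign, cut at about 25% in these data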;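 further: 0% = DMSO with enzyme and 100% = buffer with substrate but no TDP2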
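test system = human TDP2 enzyme | input = TDP2 enzyme at 120 nM final | medium = 50 mM Tris-HCl pH 7.5 with Mg2+, KCl, DTT, BSA | also added = T5PNP substrate, 5 mM | times = 2 h at 37 °C | technique = epi absorbance | benchmarks = high control without enzyme, low control DMSO plus TDP2 | replication = each compound tested once, singlicate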
UHRF1 MBD2 ctr: human UHRF1 methylated DNA binding inhibitors. AID 687016. Q96T88. hit rate 0.75% among 370,000. UHRF1 binding to methylated oligo, TR-FRET. inhibition, % at 4.4 µM; in the data active means inhibition above about 21%;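 further: UHRF1 SRA domain binding a hemimethylated CpG hairpin DNA probe; 0% = median of test compound wells and 100% = reference inhibitor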
Target sequence (Q96T88 whole entry, looked up, the tested form may be a part): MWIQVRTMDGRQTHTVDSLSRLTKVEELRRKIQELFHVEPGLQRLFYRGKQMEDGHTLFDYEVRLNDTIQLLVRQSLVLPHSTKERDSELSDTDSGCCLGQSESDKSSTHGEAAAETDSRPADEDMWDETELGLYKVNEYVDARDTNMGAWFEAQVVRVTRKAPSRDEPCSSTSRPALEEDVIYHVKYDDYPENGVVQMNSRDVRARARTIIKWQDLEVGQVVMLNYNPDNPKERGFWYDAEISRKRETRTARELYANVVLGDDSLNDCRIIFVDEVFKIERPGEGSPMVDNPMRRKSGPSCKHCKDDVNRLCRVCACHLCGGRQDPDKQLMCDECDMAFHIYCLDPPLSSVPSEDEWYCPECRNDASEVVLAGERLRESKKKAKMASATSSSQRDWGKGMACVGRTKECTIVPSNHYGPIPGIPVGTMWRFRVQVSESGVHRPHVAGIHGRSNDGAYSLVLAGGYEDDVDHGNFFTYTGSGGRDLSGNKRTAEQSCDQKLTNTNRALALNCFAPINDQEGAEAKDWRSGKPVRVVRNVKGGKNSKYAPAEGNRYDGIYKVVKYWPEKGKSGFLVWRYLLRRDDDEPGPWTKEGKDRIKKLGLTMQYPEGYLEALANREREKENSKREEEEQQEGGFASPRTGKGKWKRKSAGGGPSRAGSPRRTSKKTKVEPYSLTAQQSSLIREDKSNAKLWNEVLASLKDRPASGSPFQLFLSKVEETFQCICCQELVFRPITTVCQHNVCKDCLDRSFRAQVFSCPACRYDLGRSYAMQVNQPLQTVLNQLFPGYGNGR
LEDGF integ inh: blocks HIV-1 LEDGF/p75-dependent DNA integration. inhibition, % at 3.7 µM. TR-FRET IN-LEDGF/p75 DNA integration, Eu/Cy5. hit rate 0.64% among 370,000;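 active means inhibition above the screen-wide mean plus 3 SD, cut at about 13% in these data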;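 further: signal is the Cy5 over europium emission ratio at 671 and 618 nm; 0% = plate median of compound wells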
MBD2 DNA inh: inhibitors of human MBD2 binding to methylated oligonucleotide. Q9UBB5. TR-FRET. inhibition, % at 4.4 µM. hit rate 0.31% among 370,000. AID 686964; in the data active means inhibition above about 13%
core dimer inh: HCV core protein dimerization inhibition; TR-FRET GST/Flag-core106 dimerization, 1536-well; inhibition, % at 5 µM; hit rate 0.33% among 300,000;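 active means inhibition above the mean of all tested compounds plus 3 SD, set per screening campaign, cut at about 45% in these data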
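Material: Tagged HCV core106 pair (GST and Flag) | Amount: GST-core106 13.5 nM, Flag-core106 17 nM | Medium: KF-containing HEPES buffer, pH 7.45, DTT, CHAPS, BSA | Reagent: Eu donor and XL665 acceptor anti-tag antibodies | Schedule: 4 h at 22.5 °C | Technique: Time-resolved FRET, ex 340 nm, em 617 and 671 nm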
IN multimer up: HIV-1 integrase multimerization activation, counter-screen; AID 1053131; activation, % at 7.7 µM; TR-FRET HIV-1 integrase multimerization, biochemical; shares compounds with LEDGF integ inh; hit rate 17% among 2,000; in the data active means activation above about 8.9%
TRFRET interf: counter-screen for LEDGF/p75 integration inhibitors: TR-FRET optical interference; TR-FRET optical interference counterscreen, HIV-1 IN multimerization; 2,000 tested, under 10 active; inhibition, % at 7.7 µM; shares compounds with LEDGF integ inh;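 active means inhibition above the mean over all tested compounds plus 3 SD, which no compound reached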;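 further: 0% = integrase with antibodies and DMSO and 100% = antibodies without integrase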
LEDGF integ conf: confirmation of HIV-1 LEDGF/p75-dependent integration inhibitors | hit rate 36% among 2,000 | TR-FRET LEDGF/p75-dependent HIV-1 integration, biochemical | inhibition, % at 3.7 µM | shares compounds with LEDGF integ inh | AID 1053136; in the data active means inhibition above about 14%
The depositor's hits bear a star; · = not tested or not shown.

SMILES	TDP2 inh	UHRF1 MBD2 ctr	LEDGF integ inh	MBD2 DNA inh	core dimer inh	IN multimer up	TRFRET interf	LEDGF integ conf
CCCCCCCCNS(=O)(=O)/C=C/c1ccccc1CNC(=O)OC(C)(C)C	-2.5	-3.7	-4.5	2.6	·	·	·	·
O=c1c2ccccc2sn1-c1ccc(F)cc1	11.0	10.0	-0.5	6.2	·	·	·	·
CCOC(=O)CC[C@H]1CC[C@]2(CCCN(C(=O)C3CCCC3)C2)O1	6.6	2.8	-5.4	2.0	·	·	·	·
COc1ccc(CC(=O)N/N=C/c2cccn2-c2ccc([N+](=O)[O-])cc2)cc1OC	-12.0	-0.9	6.3	1.0	32.6	·	·	·
Cc1ccc(NC2c3ncccc3C(=O)N2Cc2ccco2)c(C)c1 (configuration not stated)	16.9	12.0	20.4*	1.6	5.1	0.4	-2.1	5.7
CC[C@@H](CCCCCCCn1ccc2ccccc21)CCC(=O)N(c1ccccc1)c1ccccc1	2.3	-0.1	0.1	2.1	·	·	·	·
C/C(=N\NC(=O)c1cc(O)ccc1O)c1cccc(NC(=O)c2ccc(Cl)cc2)c1	13.8	14.0	40.6*	-1.1	-10.5	19.3*	-97.3	16.0*
CC(=O)N1CCC(N2CCN(c3ccccc3F)CC2)CC1	5.1	5.6	40.5*	3.5	5.5	1.1	-5.5	-3.2
COC(=O)/C(C#N)=C/c1ccc(OC(=O)c2ccccn2)cc1	-1.9	1.3	14.3*	0.1	2.6	0.5	-2.3	-0.4
O=S(=O)(c1ccc(CN2CCOCCOCCN(Cc3ccc(S(=O)(=O)C(F)(F)F)cc3)CCOCC2)cc1)C(F)(F)F	0.0	-0.3	1.0	1.4	·	·	·	·
COC(=O)c1ccccc1NCc1cc(=O)oc2cc(O)c(O)cc12	0.5	3.0	20.9*	3.7	11.9	1.6	-5.7	33.7*
Cc1ccc(NC(=O)CSc2ccc3nnc(CCNC(=O)c4ccccc4)n3n2)c(C)c1	-5.7	-0.5	43.4*	-6.4	0.0	0.5	-2.5	-4.0
COC(=O)[C@@]12CCCCC3=C1N(CCC3)C(=O)[C@H]2CC(=O)NCc1ccc(OC)c(OC)c1	-9.8	-0.4	4.2	-1.9	·	·	·	·
CC(C)(C)OC(=O)N/N=C/c1cccn1-c1ccc([N+](=O)[O-])cc1	-10.9	-3.8	14.0*	-8.9	11.7	-2.8	10.0	-1.3
O=S1(=O)CC(N2CCN(CCO)CC2)CN1Cc1ccccc1 (configuration not stated)	-11.7	-0.6	35.4*	-7.0	·	1.1	-3.8	-1.0
Nc1cc(Cl)ccc1Oc1ccccc1	-6.9	-2.2	35.7*	2.9	-6.5	0.1	-0.3	5.5
COc1ccc2c(c1)N[C@@](CCN1C(=O)c3ccccc3C1=O)(c1[nH]c3ccccc3c1CCN1C(=O)c3ccccc3C1=O)C2=O	-1.9	13.8	-5.4	0.1	·	·	·	·
CCCCCCN1CCN(C2CN(Cc3ccccc3)S(=O)(=O)C2)CC1 (configuration not stated)	3.3	-1.3	-0.3	7.6	·	·	·	·
CCOC(=O)C(CC(=O)Nc1nc(C(C)=O)c(C)s1)C(C)c1ccccc1 (configuration not stated)	-0.2	0.9	18.4*	3.0	6.2	1.0	-3.5	-5.1
NS(=O)(=O)c1ccc2c(c1)C1C=CCC1C(C1CC=CCC1)N2 (configuration not stated)	8.9	1.7	21.4*	4.8	65.0*	1.6	-8.2	3.5
N#Cc1c(N2CCN(C(=O)c3ccccc3Cl)CC2)nc(-c2ccccc2)c2c1CCCC2	3.2	0.4	0.9	-2.1	-0.9	·	·	·
N#Cc1c(N)sc2c1CCCCCC2	-0.8	-4.5	0.0	-2.9	-1.7	·	·	·
CC(=O)c1cccc(-c2ccc3c(c2)C(C)(Cc2ccc(S(C)(=O)=O)cc2)C(=O)N3)c1 (configuration not stated)	10.2	-0.2	48.5*	-4.7	·	-0.5	2.5	-1.5
Cc1ccc(C)c(S(=O)(=O)/N=C2\C=C(NS(=O)(=O)c3ccccc3)C(=O)c3ccccc32)c1	18.4	-7.1	8.9	-12.3	-4.1	·	·	·
COc1ccc(CN2C(=O)c3cccnc3C2Nc2cc(Cl)ccc2OC)cc1 (configuration not stated)	17.9	-0.2	15.2*	-8.3	0.0	-1.4	7.0	22.9*
SMILES	TDP2 inh	UHRF1 MBD2 ctr	LEDGF integ inh	MBD2 DNA inh	core dimer inh	IN multimer up	TRFRET interf	LEDGF integ conf
CC(=NNC1=NCCN1)c1cnn(C2=NCCN2)c1C	1.1	-0.6	18.2*	-1.9	·	0.7	-3.4	-0.9
COC(=O)[C@H]1[C@@H](O)[C@@]2(O)c3c(OC)cc(OC)cc3O[C@@]2(c2ccc(OC)cc2)[C@@H]1c1ccc(F)cc1	8.1	0.5	14.6*	2.0	·	0.5	-2.4	-6.3
C=CCN(C)C(C#Cc1ccccc1)c1ccccc1C(F)(F)F (configuration not stated)	5.8	-0.6	-2.8	1.8	·	·	·	·
Cc1ccc(NC(=O)c2ccc(CSc3ccccn3)cc2)c(O)c1	3.4	0.8	82.4*	-3.1	-1.0	0.1	-0.8	-2.8
CCC(=O)N1CCc2cc(Br)c(S(=O)(=O)N3CCC(C(=O)NCCCOC(C)C)CC3)cc21	-3.9	-1.7	-3.1	2.3	·	·	·	·
CCN1CCCCC(NC(C)=O)C1=O (configuration not stated)	-3.3	1.3	-4.0	1.2	·	·	·	·
CC(C)N1CC2(CC(c3ccccc3F)=NO2)CN1C(=O)c1ccc(C(C)(C)C)cc1 (configuration not stated)	-10.8	1.0	0.3	-0.3	·	·	·	·
NCC1C2CCC(O2)C1CO (configuration not stated)	-0.9	-1.8	55.5*	4.0	·	0.1	-0.4	-2.4
COC(=O)C1=C(O)/C(=C\c2ccc(CNC(=O)C(=O)Nc3ccc(C)c(C)c3)o2)N=C1C	-2.5	8.9	41.1*	1.7	30.6	4.2	-21.3	6.5
CCCc1cc(=O)n2[nH]c(-c3ccccc3)cc2n1	-4.1	-3.9	-1.8	1.7	-4.6	·	·	·
Nc1nccc(-c2cccs2)n1	-6.3	0.9	3.8	-5.6	-1.6	·	·	·
COC(=O)c1sccc1N/C=C(\C#N)S(=O)(=O)C(C)(C)C	-9.3	1.5	78.8*	-0.8	-1.4	0.0	0.1	0.5
